# Measured values from different studies.
# Lines come from different studies, so protocols differ.
# Target: Myosin light chain kinase 2, skeletal/cardiac muscle (MYLK2, Homo sapiens, UniProt Q9H1R3)
SMILES,test,conditions,measurement,value
Cn1cc(-c2cc(F)cc(N3CCn4c(cc5c4CCCC5)C3=O)c2CO)cc(Nc2ccc(N3CCN(C4COC4)CC3)cn2)c1=O,"enzyme activity, inhibitor",0.1 µM,inhibition,17%
COc1ncccc1-c1cnn2ccc(N3CCN(C(=O)OC(C)C)CC3)nc12,"binding, competition with immobilised ligand",1 µM,remaining binding,89%
Nc1ncc(-c2nc(N3CCOCC3)nc(N3CCOCC3)n2)c(C(F)F)n1,"binding, competition with immobilised ligand",10 µM,remaining binding,92%
O=c1[nH]c2ccccc2n1C1CCN(Cc2ccc(-c3[nH]c4cc5ncnc5cc4nc3-c3ccccc3)cc2)CC1,cell-free assay,0.5 µM,remaining signal,103%
Cn1cncc1[C@@](O)(COc1ccc(C#N)cc1-c1ccc(OC(F)(F)F)cc1)c1ccc(C#N)cc1,"cell-free assay, competition with immobilised ligand",1 µM,remaining binding,100%
CC(C)(C)c1cc(C=C(C#N)C#N)cc(Br)c1O,"enzyme activity, inhibitor",0.5 µM,remaining activity,99.3%
Cn1cc(-c2cccc(N3CCc4c(sc5c4CC(C)(C)C5)C3=O)c2CO)cc(Nc2ccncn2)c1=O,"enzyme activity, inhibitor",1 µM,inhibition,14%
COc1cc(Nc2ncc(F)c(Nc3ccc4c(n3)NC(=O)C(C)(C)O4)n2)cc(OC)c1OC,"binding, competition with immobilised ligand",10 µM,inhibition,58%
Cc1nn(C)cc1-c1nc2c(N3CCN(Cc4ccc(Cl)cc4)CC3)c(Cl)cnc2[nH]1,"binding, competition with immobilised ligand",1 µM,remaining binding,61%
